# Source: ChEMBL document CHEMBL1126129, “Flavones. 3. Synthesis, biological activities, and conformational analysis of isoflavone derivatives and related compounds” (1992)
# Active and inactive are the calls of the source. The calls are words filed in the database; no cut-off is given here.
# Legend:
# Rattus norvegicus [1] = assay: In vivo inhibition of carrageenan-induced paw oedema in rats following 50 mg/kg administration.; format: functional
# In short: (§1)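 Male Sprague-Dawley rats, housed 1 week, 160-200 g at test, groups of six. Dosed orally in 0.5% aqueous methocel 2 h before carrageenan challenge; controls got vehicle. Paw volume measured by mercury plethysmometer immediately and 3 h later. % inhibition = (Δcontrol − Δtest)/Δcontrol × 100, compared with control by analysis of variance. Usually one experiment per compound.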
# Rattus norvegicus [2] = assay: Antihypertensive activity was measured as decrease in systolic blood pressure in spontaneously hypertensive rats at 75 mg/kg, po 2 hours after dosing; NS denotes not significant; format: functional, organism-based; set-up: dose 75 mg/kg; conditions: Artery
# In short: (§2)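 Male spontaneously hypertensive rats (Wistar-Kyoto strain), five per dose group. Systolic arterial pressure measured by indirect tail cuff. Dosing was 75 mg/kg po, or 30 mg/kg iv for one analog. Percentage fall in systolic pressure recorded at stated hours after dosing. Significance vs control at p < 0.05; non-significant falls flagged.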
# Rattus norvegicus [3] = assay: Antihypertensive activity was measured as decrease in systolic blood pressure in spontaneously hypertensive rats at 75 mg/kg, po 24 hours after dosing; format: functional, Artery; in short: as §2
# Rattus norvegicus [4] = assay: Antihypertensive activity was measured as decrease in systolic blood pressure in spontaneously hypertensive rats at 75 mg/kg, po 5 hours after dosing; format: functional, Artery; in short: as §2
# Rattus norvegicus [5] = assay: Antihypertensive activity was measured as decrease in systolic blood pressure in spontaneously hypertensive rats at 75 mg/kg, po 7.5 hours after dosing; format: functional, Artery; in short: as §2
# Rattus norvegicus [6] = assay: Antihypertensive activity was measured as decrease in systolic blood pressure in spontaneously hypertensive rats at 75 mg/kg, po 2 hours after dosing; format: functional, Artery; in short: as §2
# Rattus norvegicus [7] = assay: Antiinflammatory activity was measured as %inhibition of carrageenan-induced paw edema in male rats at 25 mg/kg dose; format: functional; in short: as §1
# Rattus norvegicus [8] = assay: Antiinflammatory activity was measured as %inhibition of carrageenan-induced paw edema in male rats at 50 mg/kg dose; format: functional; in short: as §1
# Rattus norvegicus [9] = assay: Antihypertensive activity was measured as decrease in systolic blood pressure in spontaneously hypertensive rats at 75 mg/kg, po 24 hours after dosing; NS denotes not significant; format: functional, organism-based; set-up: dose 75 mg/kg; conditions: Artery; in short: as §2
# Rattus norvegicus [10] = assay: Antihypertensive activity was measured as decrease in systolic blood pressure in spontaneously hypertensive rats at 75 mg/kg, po 5 hours after dosing; NS denotes not significant; format: functional, organism-based; set-up: dose 75 mg/kg; conditions: Artery; in short: as §2
# Rattus norvegicus [11] = assay: Antihypertensive activity was measured as decrease in systolic blood pressure in spontaneously hypertensive rats at 75 mg/kg, po 7.5 hours after dosing; NS denotes not significant; format: functional, organism-based; set-up: dose 75 mg/kg; conditions: Artery; in short: as §2
# Rattus norvegicus [12] = assay: Antihypertensive activity was measured as decrease in systolic blood pressure in spontaneously hypertensive rats at 30 mg/kg, iv 2 hours after dosing; NS denotes not significant; format: functional, organism-based; set-up: dose 30 mg/kg; conditions: Artery; in short: as §2
# Rattus norvegicus [13] = assay: Antiinflammatory activity was measured as inhibition of carrageenan-induced paw edema in male rats at 4 mg/kg dose; format: functional; in short: as §1
# Rattus norvegicus [14] = assay: Antiinflammatory activity was measured as inhibition of carrageenan-induced paw edema in male rats at 25 mg/kg dose; format: functional; in short: as §1
smiles,measurement,setting,value
O=c1cc(-c2ccccc2)oc2cc(OCCCNC3CCCC3)ccc12,inhibition in vivo at 50 mg/kg,Rattus norvegicus [1],21%
Cc1oc2cc(OCC(O)CNC(C)C)ccc2c(=O)c1-c1ccccc1 (stereo not drawn),Decrease in SBP,Rattus norvegicus [2],inactive
same,Decrease in SBP,Rattus norvegicus [3],17%
same,Decrease in SBP,Rattus norvegicus [4],12%
same,Decrease in SBP,Rattus norvegicus [5],19%
same,inhibition in vivo at 50 mg/kg,Rattus norvegicus [1],19%
CC(C)NCC(O)COc1ccc2c(=O)c(-c3ccccc3)c(-c3ccccc3)oc2c1 (stereo not drawn),Decrease in SBP,Rattus norvegicus [6],15%
same,Decrease in SBP,Rattus norvegicus [3],34%
same,Decrease in SBP,Rattus norvegicus [4],23%
same,Decrease in SBP,Rattus norvegicus [5],30%
same,inhibition in vivo at 25 mg/kg,Rattus norvegicus [7],32%
same,inhibition in vivo at 50 mg/kg,Rattus norvegicus [8],24.6%
CC(C)NCCCOc1ccc2c(=O)cc(-c3ccccc3)oc2c1,inhibition in vivo at 50 mg/kg,Rattus norvegicus [1],41%
Clc1cccc(Cl)c1NC1=NCCN1 [CLONIDINE],Decrease in SBP,Rattus norvegicus [4],15%
CC(C)NCC(O)COc1ccc2c(=O)c(-c3ccccc3)c(Cc3ccccc3)oc2c1 (stereo not drawn),Decrease in SBP,Rattus norvegicus [2],inactive
same,Decrease in SBP,Rattus norvegicus [9],inactive
same,Decrease in SBP,Rattus norvegicus [10],inactive
same,Decrease in SBP,Rattus norvegicus [11],inactive
same,inhibition in vivo at 50 mg/kg,Rattus norvegicus [1],-3.4%
CC(C)(C)NCCCOc1ccc2c(=O)cc(-c3ccccc3)oc2c1,inhibition in vivo at 50 mg/kg,Rattus norvegicus [1],34%
CCCNCC(O)COc1cccc2c(=O)c(-c3ccccc3)coc12 (stereo not drawn),Decrease in SBP,Rattus norvegicus [12],inactive
COc1ccc2c(c1)c(CC(=O)O)c(C)n2C(=O)c1ccc(Cl)cc1 [INDOMETHACIN],Inhibition,Rattus norvegicus [13],44.6%
Cc1oc2cc(OCC(O)C[N+](C)(C)C(C)C)ccc2c(=O)c1-c1ccccc1.[I-] (stereo not drawn),Decrease in SBP,Rattus norvegicus [2],inactive
same,Decrease in SBP,Rattus norvegicus [9],inactive
same,Decrease in SBP,Rattus norvegicus [10],inactive
same,Decrease in SBP,Rattus norvegicus [5],0.1%
same,inhibition in vivo at 50 mg/kg,Rattus norvegicus [1],36%
Cc1oc2cc(OCC(O)CN(C)C(C)C)ccc2c(=O)c1-c1ccccc1 (stereo not drawn),Decrease in SBP,Rattus norvegicus [2],inactive
same,Decrease in SBP,Rattus norvegicus [9],inactive
same,Decrease in SBP,Rattus norvegicus [10],inactive
same,Decrease in SBP,Rattus norvegicus [11],inactive
same,inhibition in vivo at 50 mg/kg,Rattus norvegicus [1],19%
COc1c(-c2ccccc2)oc2cc(OCCCNC(C)C)ccc2c1=O,inhibition in vivo at 50 mg/kg,Rattus norvegicus [1],-2%
O=c1cc(-c2ccccc2)oc2cc(OCCCNC3CCCCCCC3)ccc12,inhibition in vivo at 50 mg/kg,Rattus norvegicus [1],26%
CCCNCCCOc1ccc2c(=O)cc(-c3ccccc3)oc2c1,inhibition in vivo at 50 mg/kg,Rattus norvegicus [1],18%
CC(C)NCC(O)COc1ccc2c(=O)c(-c3ccccc3)c(C(F)(F)F)oc2c1 (stereo not drawn),Decrease in SBP,Rattus norvegicus [2],inactive
same,Decrease in SBP,Rattus norvegicus [3],20%
same,Decrease in SBP,Rattus norvegicus [4],16%
same,Decrease in SBP,Rattus norvegicus [5],16%
same,inhibition in vivo at 50 mg/kg,Rattus norvegicus [1],28%
O=c1c(-c2ccccc2)coc2cc(OCC(O)CNC3CCCCCCC3)ccc12 (stereo not drawn),Decrease in SBP,Rattus norvegicus [2],inactive
same,Decrease in SBP,Rattus norvegicus [9],inactive
same,Decrease in SBP,Rattus norvegicus [10],inactive
same,Decrease in SBP,Rattus norvegicus [11],inactive
same,inhibition in vivo at 25 mg/kg,Rattus norvegicus [14],41%
same,inhibition in vivo at 50 mg/kg,Rattus norvegicus [1],21%
CCCNCC(O)COc1ccc2c(=O)c(-c3ccccc3)c(C(F)(F)F)oc2c1 (stereo not drawn),Decrease in SBP,Rattus norvegicus [2],inactive
same,Decrease in SBP,Rattus norvegicus [3],17%
same,Decrease in SBP,Rattus norvegicus [4],11%
same,Decrease in SBP,Rattus norvegicus [5],12%
same,inhibition in vivo at 50 mg/kg,Rattus norvegicus [1],22%
CC(C)NCC(O)COc1ccc2c(=O)c(-c3ccccc3)c(C(C)C)oc2c1 (stereo not drawn),Decrease in SBP,Rattus norvegicus [6],18%
same,Decrease in SBP,Rattus norvegicus [3],15%
same,Decrease in SBP,Rattus norvegicus [4],20%
same,Decrease in SBP,Rattus norvegicus [5],25%
same,inhibition in vivo at 50 mg/kg,Rattus norvegicus [1],28%
CN(C)CCCOc1ccc2c(=O)cc(-c3ccccc3)oc2c1,inhibition in vivo at 50 mg/kg,Rattus norvegicus [1],13%
CCCCCNCCCOc1ccc2c(=O)cc(-c3ccccc3)oc2c1,inhibition in vivo at 50 mg/kg,Rattus norvegicus [1],-9%
CC(C)NCC(O)COc1ccc2c(=O)c(-c3ccccc3)c(-c3ccco3)oc2c1 (stereo not drawn),Decrease in SBP,Rattus norvegicus [2],inactive
same,Decrease in SBP,Rattus norvegicus [9],inactive
same,Decrease in SBP,Rattus norvegicus [10],inactive
same,Decrease in SBP,Rattus norvegicus [5],15%
same,inhibition in vivo at 50 mg/kg,Rattus norvegicus [1],19%
CC(C)NCC(O)COc1ccc2c(=O)c(-c3ccccc3)c(C3CCCCC3)oc2c1 (stereo not drawn),Decrease in SBP,Rattus norvegicus [2],inactive
same,Decrease in SBP,Rattus norvegicus [9],inactive
same,Decrease in SBP,Rattus norvegicus [10],inactive
same,Decrease in SBP,Rattus norvegicus [11],inactive
same,inhibition in vivo at 50 mg/kg,Rattus norvegicus [1],24%
CC(C)NCC(O)COc1ccc2c(=O)cc(-c3ccccc3)oc2c1 (stereo not drawn),Decrease in SBP,Rattus norvegicus [6],12%
same,Decrease in SBP,Rattus norvegicus [3],16%
same,Decrease in SBP,Rattus norvegicus [4],18%
same,Decrease in SBP,Rattus norvegicus [5],23%
same,inhibition in vivo at 50 mg/kg,Rattus norvegicus [8],14.5%
CC(C)NCC(O)COc1ccc2c(=O)c(-c3ccccc3)coc2c1 (stereo not drawn),Decrease in SBP,Rattus norvegicus [2],inactive
same,Decrease in SBP,Rattus norvegicus [3],21%
same,Decrease in SBP,Rattus norvegicus [4],11%
same,Decrease in SBP,Rattus norvegicus [5],14%
same,inhibition in vivo at 50 mg/kg,Rattus norvegicus [1],33%
